Data as given in ChEMBL document CHEMBL4715801, “Discovery of Mycobacterium tuberculosis InhA Inhibitors by Binding Sites Comparison and Ligands Prediction” (J Med Chem, 2016).

How the values were obtained:
[1] = Inhibition of Mycobacterium tuberculosis InhA assessed as effect on NADH oxidation incubated for 10 mins by spectrophotometry
[2] = Inhibition of Mycobacterium tuberculosis InhA assessed as residual enzyme activity by measuring NADH oxidation at 100 uM incubated for 10 mins by spectrophotometry
[3] = Mixed type inhibition of Mycobacterium tuberculosis InhA assessed as effect on NADH oxidation incubated for 10 mins by spectrophotometry
Outline: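 Inhibition type and Ki were taken from the continuous spectrophotometric InhA assay. DD-CoA was the substrate, and its Km was determined alongside.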

## COc1ccc(-c2[nH]c3ccccc3c2CCC(=O)Nc2ncccc2C)cc1
[1]
  IC50: 14 µM
[2]
  Activity: > 50%

## Oc1cc(Cl)ccc1Oc1ccc(Cl)cc1Cl
[2]
  Activity: > 50%

## Cc1cc2ncn(Cc3ccc(Cl)c(Cl)c3)c2cc1C
[1]
  IC50: 10 µM
[2]
  Activity: > 50%
[3]
  Ki: 4 µM

## Cc1c(CN(C)C(=O)/C=C/c2cnc3c(c2)CCC(=O)N3)c2ccccc2n1C
[2]
  Activity: > 50%
